Values after ≈ are worked out from the molar mass of the structure shown. Active and inactive are the calls of the source. The calls are words filed in the database; no cut-off is given here.
Key:
[1] = biological target: Nuclear receptor subfamily 4immunitygroup A member 1 (Homo sapiens, UniProt P22736, Y453A); assay: Binding affinity to Nur77 Y453A mutant expressed in human BGC823 cells; assay type: cell-based, BGC-823
[2] = biological target: T1, Nuclear receptor subfamily 4immunitygroup A member 1 (Homo sapiens, UniProt P22736); assay: Binding affinity to nuclear orphan receptor Nur77 assessed as conformational change in receptor by CD spectroscopic
T1 sequence (P22736 whole entry): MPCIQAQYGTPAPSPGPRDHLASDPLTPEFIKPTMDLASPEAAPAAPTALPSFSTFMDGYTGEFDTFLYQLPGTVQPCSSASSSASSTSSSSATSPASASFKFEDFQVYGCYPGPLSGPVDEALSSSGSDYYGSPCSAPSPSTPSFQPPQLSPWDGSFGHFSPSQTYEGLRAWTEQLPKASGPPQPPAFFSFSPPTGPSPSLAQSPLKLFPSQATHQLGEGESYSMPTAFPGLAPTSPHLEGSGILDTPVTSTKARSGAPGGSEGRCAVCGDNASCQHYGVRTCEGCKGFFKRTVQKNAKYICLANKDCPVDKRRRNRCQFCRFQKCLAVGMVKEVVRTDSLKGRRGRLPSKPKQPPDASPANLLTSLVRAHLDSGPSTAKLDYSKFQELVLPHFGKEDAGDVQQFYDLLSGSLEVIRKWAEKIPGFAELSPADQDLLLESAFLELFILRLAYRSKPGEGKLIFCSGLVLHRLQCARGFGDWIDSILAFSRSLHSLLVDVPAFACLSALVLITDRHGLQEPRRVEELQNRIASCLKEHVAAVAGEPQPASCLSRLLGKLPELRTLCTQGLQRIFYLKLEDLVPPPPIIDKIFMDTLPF

Saccharomyces cerevisiae = assay: Antimicrobial activity against Saccharomyces cerevisiae; assay type: functional, organism-based
Staphylococcus aureus = assay: Antimicrobial activity against Staphylococcus aureus; assay type: functional, organism-based
[3] = system: Mycobacterium tuberculosis; assay: Antimicrobial activity against Mycobacterium tuberculosis; assay type: functional, organism-based
[4] = biological target: T1, Nuclear receptor subfamily 4immunitygroup A member 1; assay: Binding affinity to GST-tagged nuclear orphan receptor Nur77 at 25 degC by fluorescence quenching analysis
Procedure, shortened: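 GST-Nur77 intrinsic fluorescence (emission maximum 336 nm) monitored while increasing Csn-B amounts were added; inner-filter contribution estimated with GST alone and subtracted to give corrected quenching curves.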

BGC-823 = assay: Induction of mitochondria translocation of Nur77 from nucleus in human BGC823 cells transfected with GFP-Nur77 pretreated with 1 ng/ml leptomycin B at 5 ug/ml after 12 hrs using […] by confocal microscope; assay type: functional, cell-based

Nuclear receptor subfamily 4immunitygroup A member 1 (Homo sapiens, UniProt P22736, Y453A), sequence (P22736 whole entry Y453A): as the sequence (P22736 whole entry) above, with Y453A counted along it

Row | Compound | Kd [1] [µM] | Activity [2] | IC50 (Saccharomyces cerevisiae) [mg/L] | IC50 (Staphylococcus aureus) [mg/L] | IC50 [3] [mg/L] | Activity [4] | Activity (BGC-823)
1 | CC1=C(/C=C/C(C)=C\C=C\C(C)=C\C(=O)O)C(C)(C)CCC1 [ALITRETINOIN] | 0.81 | – | – | – | – | – | –
2 | CCCCCCCC1OC(=O)Cc2cc(O)cc(O)c21 (configuration not stated) [CYTOSPORONE C] | – | inactive | 12.5 (≈ 44.9 µM) | 50 (≈ 180 µM) | 62.5 (≈ 225 µM) | inactive | inactive

— ChEMBL document CHEMBL1221214, “Cytosporone B is an agonist for nuclear orphan receptor Nur77” (Nat Chem Biol, 2008)
